Laboratory results as given in article PMC11729038 (Bioorganic & medicinal chemistry letters, 2024).

How the values were obtained:
melatonin receptors = settings: cited from earlier work
[1] = Reaction of electrophiles with CoASH, adduct formation monitored by LC-MS; type: physicochemical; settings: for kforward, reaction with CoASH: 25 °C, pH 7.5 phosphate buffer, 2 mM each of CoASH and electrophile, 1 mM TCEP, 5% MeOH, same with and without 1.2 μM AANAT
How it was run: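 Uncatalyzed electrophile–CoASH reactions contained 5% MeOH for electrophile dissolution. CoASH adduct formation was followed over time by LC-MS. Rate constants came from global kinetic fitting of product accumulation. Upper and lower bounds were set within a 0.83 relative error threshold.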

[2] = cited from earlier work
sheep AANAT enzyme = settings: truncated bisubstrate inhibitor versus 2; cited from earlier work
human AANAT enzyme = settings: cited from earlier work
AANAT = AANAT (Ovis aries, UniProt Q29495); assay: AANAT enzymatic; type: biochemical, Ovis aries (sheep); settings: for Fold less potent than 1 (AANAT IC50): relative to compound 1; for Inhibition of AANAT at 10 μM test compound concentration: sheep AANAT
AANAT, sequence (Q29495 whole entry): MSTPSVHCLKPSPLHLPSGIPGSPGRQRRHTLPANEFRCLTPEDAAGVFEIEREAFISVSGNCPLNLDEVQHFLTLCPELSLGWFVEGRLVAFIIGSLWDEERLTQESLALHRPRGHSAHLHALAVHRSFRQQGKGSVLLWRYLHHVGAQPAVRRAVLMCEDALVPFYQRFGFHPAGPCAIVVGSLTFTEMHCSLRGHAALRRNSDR

For `O=C(CBr)NCCc1c[nH]c2ccccc12` [Compound 1, bromoacetyltryptamine, reference compound], the “Selectivity against melatonin receptors” value (melatonin receptors) is given as “lack selectivity”, the “Second order rate constant, reaction with CoASH” value ([1]; pH 6.8, absence of AANAT) is given as 0.0218 M⁻¹ s⁻¹ and the “Effect of AANAT on rate of reaction with CoASH” value ([1]; pH 7.5) is given as “the same in the presence and absence of AANAT”.

In the case of `CC(C)(CO[P@@](=O)(O)O[P@@](=O)(O)OC[C@H]1O[C@@H](n2cnc3c(N)ncnc32)[C@H](O)[C@@H]1OP(=O)(O)O)[C@@H](O)C(=O)NCCC(=O)NCCSCC(=O)NCCc1c[nH]c2ccccc12` [Compound 2], the Cell permeability [2] is listed as “poor cell permeability”.

In the case of `CC(C)(COP(=O)(O)OP(=O)(O)OC[C@H]1O[C@@H](n2cnc3c(N)ncnc32)[C@H](O)[C@@H]1OP(=O)(O)O)[C@@H](O)C(=O)NCCC(=O)NCCSC(=O)NCCc1c[nH]c2ccccc12` [Compound 3a], the “Fold less potent than 2 (reported)” value (sheep AANAT enzyme) is given as 4 X.

In the case of `O=C(CBr)NCCc1csc2ccc(O)cc12` [Compound 6], the “Selectivity against melatonin receptors” value (melatonin receptors) is given as “lack selectivity”.

For `C=CC(=O)NCCc1csc2ccc(OC)cc12` [Compound 7], the “Fold less potent than bromoacetyl analog 5 (reported IC50)” value (human AANAT enzyme) is given as 40 X.

For `O=C(CBr)NCc1c[nH]c2ccccc12` [Compound 8], the “Fold less potent than 1 (AANAT IC50)” value (AANAT) was 6 X.

For `O=C(CBr)NCCCc1c[nH]c2ccccc12` [Compound 9], the “Fold less potent than 1 (AANAT IC50)” value (AANAT) was 6 X.

For `C=CC(=O)NCc1c[nH]c2ccccc12` [Compound 10], the “kforward, reaction with CoASH” value [1] was 0.00026 M⁻¹ s⁻¹ and the “Reaction rate with CoASH at pH 6.8 relative to pH 7.5” value ([1]; pH 6.8, in the presence of enzyme) was “several times slower than at pH 7.5”.

With `C=CC(=O)NCCc1c[nH]c2ccccc12` [Compound 11] the “Inhibition of AANAT at 10 μM test compound concentration” value (“Inhibition of AANAT” for short) (AANAT) was “inactive” and the “kforward, reaction with CoASH” value [1] was 0.000146 M⁻¹ s⁻¹.

In the case of `C=CS(=O)(=O)NCc1c[nH]c2ccccc12` [Compound 12], the “Inhibition of AANAT” value (AANAT) is reported as “inactive” and the “kforward, reaction with CoASH” value [1] is reported as 0.00435 M⁻¹ s⁻¹.

With `C=CS(=O)(=O)NCCc1c[nH]c2ccccc12` [Compound 13] the “Inhibition of AANAT” value (AANAT) was “inactive” and the “kforward, reaction with CoASH” value [1] was 0.00183 M⁻¹ s⁻¹.
